Results published in BindingDB's records for doi:10.1016/j.bmcl.2013.07.029 (Vanderbilt University Medical Center, 2013).

Biological target: Metabotropic glutamate receptor 1 (Homo sapiens, UniProt Q13255)
Assay: Negative allosteric modulation of human mGlu1 receptor expressed in HEK293A TREx cells assessed as calcium flux after 45 mins
Method in brief: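 HEK293A TREx cells stably expressing human mGlu1 were induced overnight with 50 ng/mL tetracycline at 37 °C. Ten-point 1:3 compound series were added for 2.3 min, then an EC20 of glutamate, then an EC80 of glutamate 1.9 min later. Ca2+ flux was read for 1.7 min. Values are the average of n ≥ 3.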

Metabotropic glutamate receptor 1, sequence (Q13255 whole entry): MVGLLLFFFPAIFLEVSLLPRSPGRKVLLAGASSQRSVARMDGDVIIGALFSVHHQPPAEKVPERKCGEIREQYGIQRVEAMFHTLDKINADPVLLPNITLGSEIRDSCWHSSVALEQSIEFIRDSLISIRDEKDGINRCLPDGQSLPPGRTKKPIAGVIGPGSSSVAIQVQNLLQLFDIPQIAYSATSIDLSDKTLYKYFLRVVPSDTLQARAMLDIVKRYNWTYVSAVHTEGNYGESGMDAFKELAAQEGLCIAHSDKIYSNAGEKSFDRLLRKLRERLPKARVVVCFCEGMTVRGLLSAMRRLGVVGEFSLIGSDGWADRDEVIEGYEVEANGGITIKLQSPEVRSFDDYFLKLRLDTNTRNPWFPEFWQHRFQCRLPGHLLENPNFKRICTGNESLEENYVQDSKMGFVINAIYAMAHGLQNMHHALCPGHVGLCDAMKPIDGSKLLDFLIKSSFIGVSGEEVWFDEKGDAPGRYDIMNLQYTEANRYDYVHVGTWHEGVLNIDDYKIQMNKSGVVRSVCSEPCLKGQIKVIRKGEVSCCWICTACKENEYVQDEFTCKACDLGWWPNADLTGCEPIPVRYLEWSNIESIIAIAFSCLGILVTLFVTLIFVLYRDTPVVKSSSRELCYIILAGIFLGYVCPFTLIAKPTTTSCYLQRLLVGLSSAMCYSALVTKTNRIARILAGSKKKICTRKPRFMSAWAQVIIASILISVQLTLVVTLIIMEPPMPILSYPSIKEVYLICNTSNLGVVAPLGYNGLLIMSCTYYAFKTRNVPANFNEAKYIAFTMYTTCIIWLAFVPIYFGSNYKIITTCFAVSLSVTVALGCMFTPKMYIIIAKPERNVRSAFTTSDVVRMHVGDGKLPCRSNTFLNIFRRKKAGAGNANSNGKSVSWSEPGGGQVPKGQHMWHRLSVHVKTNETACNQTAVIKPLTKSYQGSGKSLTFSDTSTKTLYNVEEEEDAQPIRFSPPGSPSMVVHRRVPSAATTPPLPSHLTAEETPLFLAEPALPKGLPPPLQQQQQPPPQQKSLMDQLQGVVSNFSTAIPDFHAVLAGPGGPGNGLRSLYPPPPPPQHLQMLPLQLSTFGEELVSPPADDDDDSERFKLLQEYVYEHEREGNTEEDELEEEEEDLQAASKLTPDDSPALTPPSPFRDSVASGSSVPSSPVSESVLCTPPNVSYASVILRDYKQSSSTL

| IC50 | Structure (SMILES) |
| --- | --- |
| > 31.6 µM | CC(C)(C)CC(=O)N1C[C@@H]2CN(c3ccccn3)C[C@@H]2C1 |
| > 31.6 µM | CC(C)(C)C(=O)N1C[C@@H]2CN(c3ccccn3)C[C@@H]2C1 |
